# Laboratory results as given in ChEMBL document CHEMBL5038608, “Design, synthesis, and biological evaluation of novel pyrrolidinone small-molecule Formyl peptide receptor 2 agonists” (Eur J Med Chem, 2021).
# Calls of active or inactive are those of the source. The rule behind the calls is not given here.
# How the values were obtained:
# [1] = molecular target: T1, N-formyl peptide receptor 2 (Homo sapiens, UniProt P25090); assay: Agonist activity at FPRL1 (unknown origin) expressed in CHO-K1 cells assessed as increase in calcium mobilization incubated for 2.5 hrs by cellular based FLIPR assay; type: functional, cell-based
# T1 sequence (P25090 whole entry): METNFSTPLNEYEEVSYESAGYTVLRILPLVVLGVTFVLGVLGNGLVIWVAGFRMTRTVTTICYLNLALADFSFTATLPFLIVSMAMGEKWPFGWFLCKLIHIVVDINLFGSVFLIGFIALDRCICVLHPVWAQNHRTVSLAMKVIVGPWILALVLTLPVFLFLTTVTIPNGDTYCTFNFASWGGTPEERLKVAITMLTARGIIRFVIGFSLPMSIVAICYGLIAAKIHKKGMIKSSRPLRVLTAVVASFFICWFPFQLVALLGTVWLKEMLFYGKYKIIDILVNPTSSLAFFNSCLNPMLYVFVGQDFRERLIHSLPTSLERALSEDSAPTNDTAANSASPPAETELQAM
# Procedure, shortened: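 CHO-K1 cells overexpressing hFPR2, plated at 20,000 cells/well in F-12 with 10% FBS and held overnight at 37 °C. Loaded with FLIPR Calcium 6 dye for 2 h at 37 °C, then 30 min at RT in the dark. Compounds were half-log serially diluted from 10 mM stocks in HBSS/20 mM HEPES. Cytosolic Ca2+ rise read on FLIPR Tetra. WKYMVm served as control.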
# [2] = molecular target: T1, N-formyl peptide receptor 2; assay: Agonist activity at FPRL1 (unknown origin) expressed in CHO-K1 cells assessed as stimulation of beta-arrestin recruitment incubated for 150 mins by beta-galactosidase based PathHunter assay; type: functional, cell-based
# Procedure, shortened: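 PathHunter CHO-K1 FPRL1 cells expressing β-gal enzyme-fragment complementation, 5000 cells/well, held overnight at 37 °C. Stimulated with half-log serial dilutions of compounds (10 mM stocks in PBS) for 150 min at 37 °C. High control was WKYMVm at 100 nM. Detection reagent added for 60 min at RT in the dark, then chemiluminescence read.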
# [3] = Kinetic solubility of compound in PBS at pH 7.4 by UV-VIS absorption spectrophotometry analysis; type: physicochemical; settings: for solubility kinetic: PBS, read-out: Kinetic_solubility; for Kinetic_solubility: buffer
# Procedure, shortened: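 A 10 mM DMSO stock was diluted into PBS pH 7.4 at a target of 200 µM (final PBS:DMSO 98:2), in triplicate. Agitated 500 rpm for 90 min, then filtered. Filtrate diluted to PBS:DMSO 80:20 and its UV absorbance compared against a 200–6.75 µM standard series to give the concentration remaining in solution.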
# [4] = Distribution coefficient, logD of compound at pH 7.4 by shake flask method based LC-MS/MS analysis; type: physicochemical; settings: octanol/water
# Procedure, shortened: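 Shake-flask method: compound diluted from 10 mM DMSO stock into equal volumes of octanol and PBS, final concentration 100 µM. Shaken 12 h, then centrifuged. Both layers analysed in triplicate by LC-MS/MS (MRM, C8 UPLC). LogD = log10 of the octanol/buffer peak-area ratio.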
# [5] = molecular target: T2, N-formyl peptide receptor 2 (Homo sapiens) (UniProt P25090); assay: Agonist activity at FPRL1 (unknown origin) expressed in CHO-K1 cells assessed as increase in calcium mobilization […] incubated for 2.5 hrs by cellular based FLIPR assay; type: functional, cell-based
# T2 sequence (whole entry): T1 sequence (P25090 whole entry)
# Procedure, shortened: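 CHO-K1 cells overexpressing human FPR2 (PathHunter FPRL1 line), plated at 20,000/well in F-12 with 10% FBS and held 1 h RT, then overnight at 37 °C. Calcium 6 dye loaded 2 h at 37 °C, then 30 min RT in the dark. Compounds were half-log serially diluted from 10 mM stocks in HBSS with 20 mM HEPES. Cytosolic Ca2+ rise read on FLIPR Tetra.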
# [6] = molecular target: T2, N-formyl peptide receptor 2 (Homo sapiens); assay: Agonist activity at FPRL1 (unknown origin) expressed in CHO-K1 cells assessed as stimulation of beta-arrestin recruitment […] incubated for 150 mins by beta-galactosidase based PathHunter assay; type: functional, cell-based
# Procedure, shortened: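 PathHunter CHO-K1 FPRL1 cells carry complementing β-galactosidase fragments. Plated at 5000/well, held 1 h RT, then overnight at 37 °C. Compounds were half-log serially diluted from 10 mM stocks in PBS. Stimulation 150 min at 37 °C; W-peptide (WKYMVm, 100 nM) was the high control. Detection reagent added for 60 min RT in the dark, with chemiluminescence read-out.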
# [7] = Microsomal stability in human liver microsomes assessed as half life at 1 uM preincubated for 5 mins followed by NADPH regenerating system addition measured after 30 mins by LC-MS/MS analysis; type: ADME, Microsome; settings: t1/2, time 35 min
# Procedure, shortened: (§1)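 Human or mouse liver microsomes (0.2 mg/mL protein) with compound at 1 µM final, pre-incubated 5 min at 37 °C. Reaction started with NADPH generating solution and agitated at 37 °C, with samples quenched up to 30 min. Centrifuged; supernatant analysed in triplicate by LC-MS.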
# [8] = Microsomal stability in mouse liver microsomes assessed as half life at 1 uM preincubated for 5 mins followed by NADPH regenerating system addition measured after 30 mins by LC-MS/MS analysis; type: ADME, Microsome; settings: t1/2, time 35 min; procedure, shortened: as §1
# [9] = filed as agonist, time 0.067 hrs, in the assay text read “measured for 240 s” for “incubated for 2.5 hrs”
Structure (SMILES),EC50 ([1]; read-out: EC50) [nM],EC50 ([2]; read-out: EC50) [nM],solubility kinetic [3] [µM],logD [4],"Emax [5, 9] [%]",Emax ([6]; filed as agonist) [%],logD ([4]; read-out: logD),half-life at 1 µM [7] [h],half-life at 1 µM [8] [h],EC50 ([1]; cho-k1),EC50 ([2]; cho-k1),Emax ([5]; time 2.5 hrs),Emax [6],Kinetic_solubility [3] [µM]
CC(C)(C)OC(=O)N1CCC[C@H](N2CCC(NC(=O)Nc3ccc(Br)cc3)C2=O)C1 (stereo in doubt; 19),130,1380,71,> 4,–,–,–,–,–,–,–,–,–,–
O=C(Nc1ccc(Br)cc1)NC1CCN(C2CCNCC2)C1=O (stereo unspecified),230,1030,234,–,68,100,0.3,–,–,–,–,–,–,–
O=C(Nc1ccc(Br)cc1)NC1CCN(CC2CCNCC2)C1=O (stereo unspecified),270,3290,227,–,84,102,0.8,6.35,2.33,–,–,–,–,–
O=C(Nc1ccc(Br)cc1)NC1CCN(CC2CCN(Cc3ccccc3)CC2)C1=O (stereo unspecified),250,2250,192,–,99,93,2.5,3.78,2.02,–,–,–,–,–
O=C(Nc1ccc(Br)cc1)NC1CCN(Cc2ccccc2)C1=O (stereo unspecified),–,–,75,–,–,–,4.4,2.8,2.12,Not Active,Not Active,inactive,inactive,–
O=C(Nc1ccc(Br)cc1)NC1CCN(C2CCN(Cc3ccccc3)C2)C1=O (stereo in doubt; 17),2700,1370,–,3.3,–,–,–,–,–,–,–,–,–,210
CC(C)(C)OC(=O)N1CCC[C@H](N2CCC(NC(=O)Nc3ccc(Br)cc3)C2=O)C1 (stereo in doubt; 20),60,550,–,–,–,–,4.1,–,0.5,–,–,–,–,54
O=C(Nc1ccc(Br)cc1)NC1CCN(C2CCN(Cc3ccccc3)C2)C1=O (stereo in doubt; 18),370,700,207,–,–,–,3,0.933,0.6,–,–,–,–,–
CC(C)(C)OC(=O)N1CC(N2CCC(NC(=O)Nc3ccc(Br)cc3)C2=O)C1 (stereo unspecified),410,2350,222,–,67,103,> 4,1.88,1.87,–,–,–,–,–
CC(C)(C)OC(=O)N1CCC(CN2CCC(NC(=O)Nc3ccc(Br)cc3)C2=O)CC1 (stereo unspecified),400,2160,53,–,86,92,> 4,0.317,0.317,–,–,–,–,–
O=C(Nc1ccc(Br)cc1)NC1CCN(c2cnn(-c3ccncc3)c2)C1=O (stereo unspecified),–,3760,3,–,–,103,4.3,11,–,Not Active,–,inactive,–,–
Cc1nn(-c2ccccc2)c(C)c1N1CCC(NC(=O)Nc2ccc(Br)cc2)C1=O (stereo unspecified),280,400,57,–,150,95,4.6,3.15,0.633,–,–,–,–,–
O=C(Nc1ccc(Br)cc1)NC1CCN(C2CCN(Cc3ccccc3)CC2)C1=O (stereo unspecified),350,2870,152,–,76,96,3.5,1.87,1.17,–,–,–,–,–
CC(C)(C)OC(=O)N1CCC(N2CCC(NC(=O)Nc3ccc(Br)cc3)C2=O)CC1 (stereo unspecified),730,6300,61,–,42,93,4.6,4.17,0.522,–,–,–,–,–
